Reference: ChEMBL document CHEMBL1136859, “Synthesis and antimicrobial evaluation of some new substituted purine derivatives” (2009)
Values after ≈ are worked out from the molar mass of the structure shown.

Legend:
Assay type in all cases: functional
[1] = tested on: Staphylococcus aureus; assay: Antibacterial activity against methicillin-resistant Staphylococcus aureus […] after 18 to 24 hrs by tube dilution method
How it was run: (§1)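 Two-fold broth tube dilution in Mueller–Hinton broth. Strains kept on Mueller–Hinton agar for 24 h at 37 °C. Colonies suspended in sterile water and adjusted to 0.5 McFarland, giving a final inoculum of about 10⁵ CFU/mL. Compounds dissolved in 12.5% DMSO at 200 µg/mL and serially diluted to 0.19 µg/mL. Incubated 18–24 h at 37 °C. MIC taken as the last tube with no growth.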

[2] = tested on: Staphylococcus aureus; assay: Antibacterial activity against methicillin-resistant Staphylococcus aureus isolate after 18 to 24 hrs by tube dilution method; how it was run: as §1
[3] = tested on: Candida albicans; assay: microbe, parasite or virus in culture
[4] = tested on: Bacillus subtilis; assay: Antibacterial activity against Bacillus subtilis 6633 after 18 to 24 hrs by tube dilution method
How it was run: (§2)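 Tube dilution broth MIC in Mueller–Hinton broth. Strains were maintained on Mueller–Hinton agar for 24 h at 37 °C. Colonies were suspended in sterile water, adjusted to 0.5 McFarland, and added to give about 10⁵ CFU/mL final. Compounds were dissolved in 12.5% DMSO and serially diluted two-fold. Tubes were incubated 18–24 h at 37 °C. MIC was taken as the last tube with no growth.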

[5] = tested on: Escherichia coli; assay: Antibacterial activity against Escherichia coli 25922 after 18 to 24 hrs by tube dilution method; settings: ATCC25922; how it was run: as §2
[6] = tested on: Staphylococcus aureus; assay: Antibacterial activity against Staphylococcus aureus ATCC 25923 after 18 to 24 hrs by tube dilution method; how it was run: as §1

Structure (SMILES) | MIC [1] | MIC [2] | MIC [3] | MIC [4] | MIC [5] | MIC [6]
Nc1ncnc2c1ncn2C1CCCC1 | 50 µg/mL (≈ 246 µM) | 50 µg/mL (≈ 246 µM) | 12.5 µg/mL (≈ 61.5 µM) | 25 µg/mL (≈ 123 µM) | 50 µg/mL (≈ 246 µM) | 50 µg/mL (≈ 246 µM)
COc1ccc(CNc2ncnc3c2ncn3C2CCCC2)c(OC)c1 | 50 µg/mL (≈ 141 µM) | 50 µg/mL (≈ 141 µM) | 12.5 µg/mL (≈ 35.4 µM) | 25 µg/mL (≈ 70.7 µM) | 25 µg/mL (≈ 70.7 µM) | 50 µg/mL (≈ 141 µM)
c1ccc(NCCNc2ncnc3[nH]cnc23)cc1 | 50 µg/mL (≈ 197 µM) | 50 µg/mL (≈ 197 µM) | 3.12 µg/mL (≈ 12.3 µM) | 50 µg/mL (≈ 197 µM) | 25 µg/mL (≈ 98.3 µM) | 50 µg/mL (≈ 197 µM)
Clc1ccc(CO/N=C(\Cn2ccnc2)c2ccc(Cl)cc2Cl)c(Cl)c1 [OXICONAZOLE] | – | – | 6.25 µg/mL (≈ 14.6 µM) | – | – | –
CC1(C)S[C@@H]2[C@H](NC(=O)[C@H](N)c3ccccc3)C(=O)N2[C@H]1C(=O)O [AMPICILLIN] | 50 µg/mL (≈ 143 µM) | 50 µg/mL (≈ 143 µM) | – | 50 µg/mL (≈ 143 µM) | 50 µg/mL (≈ 143 µM) | 0.78 µg/mL (≈ 2.23 µM)
CC1(C)S[C@@H]2[C@H](NC(=O)[C@H](N)c3ccccc3)C(=O)N2[C@H]1C(=O)OCOC(=O)[C@@H]1N2C(=O)C[C@H]2S(=O)(=O)C1(C)C [SULTAMICILLIN] | 25 µg/mL (≈ 42 µM) | 25 µg/mL (≈ 42 µM) | – | 0.78 µg/mL (≈ 1.31 µM) | 25 µg/mL (≈ 42 µM) | 1.56 µg/mL (≈ 2.62 µM)
Clc1ccc(COC(Cn2ccnc2)c2ccc(Cl)cc2Cl)c(Cl)c1 (configuration not stated) [MICONAZOLE] | – | – | 3.12 µg/mL (≈ 7.5 µM) | – | – | –
O=C(O)c1cn(C2CC2)c2cc(N3CCNCC3)c(F)cc2c1=O [CIPROFLOXACIN] | – | 12.5 µg/mL (≈ 37.7 µM) | – | 0.19 µg/mL (≈ 0.573 µM) | – | 0.78 µg/mL (≈ 2.35 µM)
CCN(CC)CCNc1ncnc2c1ncn2Cc1ccc(F)cc1 | 50 µg/mL (≈ 146 µM) | 50 µg/mL (≈ 146 µM) | 25 µg/mL (≈ 73 µM) | 25 µg/mL (≈ 73 µM) | 50 µg/mL (≈ 146 µM) | 50 µg/mL (≈ 146 µM)
CCn1c(NCC(C)C)nc2c(N)ncnc21 | 50 µg/mL (≈ 213 µM) | 50 µg/mL (≈ 213 µM) | 25 µg/mL (≈ 107 µM) | 50 µg/mL (≈ 213 µM) | 50 µg/mL (≈ 213 µM) | 50 µg/mL (≈ 213 µM)
CN1CCN(Nc2ncnc3[nH]cnc23)CC1 | 50 µg/mL (≈ 214 µM) | 50 µg/mL (≈ 214 µM) | 12.5 µg/mL (≈ 53.6 µM) | 25 µg/mL (≈ 107 µM) | 25 µg/mL (≈ 107 µM) | 50 µg/mL (≈ 214 µM)
C1=CC(CCNc2ncnc3c2ncn3C2CCCC2)CCC1 (configuration not stated) | 25 µg/mL (≈ 80.3 µM) | 25 µg/mL (≈ 80.3 µM) | 12.5 µg/mL (≈ 40.1 µM) | 50 µg/mL (≈ 161 µM) | 25 µg/mL (≈ 80.3 µM) | 12.5 µg/mL (≈ 40.1 µM)
CC1CCN(c2ncnc3c2ncn3C2CCCC2)CC1 | 50 µg/mL (≈ 175 µM) | 50 µg/mL (≈ 175 µM) | 12.5 µg/mL (≈ 43.8 µM) | 50 µg/mL (≈ 175 µM) | 50 µg/mL (≈ 175 µM) | 50 µg/mL (≈ 175 µM)
CC(C)NCCNc1ncnc2c1ncn2C1CCCC1.Cl | 50 µg/mL | 50 µg/mL | 25 µg/mL | 25 µg/mL | 50 µg/mL | 25 µg/mL
Clc1ccc(CNc2ncnc3c2ncn3C2CCCC2)cc1 | 6.25 µg/mL (≈ 19.1 µM) | 6.25 µg/mL (≈ 19.1 µM) | 12.5 µg/mL (≈ 38.1 µM) | 25 µg/mL (≈ 76.3 µM) | 50 µg/mL (≈ 153 µM) | 12.5 µg/mL (≈ 38.1 µM)
Fc1ccc(CNc2ncnc3c2ncn3C2CCCC2)c(F)c1 | 50 µg/mL (≈ 152 µM) | 50 µg/mL (≈ 152 µM) | 25 µg/mL (≈ 75.9 µM) | 50 µg/mL (≈ 152 µM) | 50 µg/mL (≈ 152 µM) | 50 µg/mL (≈ 152 µM)
Clc1ccc(CNc2ncnc3c2ncn3C2CCCC2)c(Cl)c1 | 25 µg/mL (≈ 69 µM) | 50 µg/mL (≈ 138 µM) | 6.25 µg/mL (≈ 17.3 µM) | 25 µg/mL (≈ 69 µM) | 50 µg/mL (≈ 138 µM) | 12.5 µg/mL (≈ 34.5 µM)
Fc1ccc(CNc2ncnc3c2ncn3C2CCCC2)cc1 | 25 µg/mL (≈ 80.3 µM) | 25 µg/mL (≈ 80.3 µM) | 3.12 µg/mL (≈ 10 µM) | 25 µg/mL (≈ 80.3 µM) | 50 µg/mL (≈ 161 µM) | 25 µg/mL (≈ 80.3 µM)
CCn1c(NC2CCCC2)nc2c(N)ncnc21 | 50 µg/mL (≈ 203 µM) | 50 µg/mL (≈ 203 µM) | 12.5 µg/mL (≈ 50.7 µM) | 25 µg/mL (≈ 101 µM) | 50 µg/mL (≈ 203 µM) | 50 µg/mL (≈ 203 µM)
CC1CCN(c2ncnc3[nH]cnc23)CC1 | 50 µg/mL (≈ 230 µM) | 50 µg/mL (≈ 230 µM) | 25 µg/mL (≈ 115 µM) | 25 µg/mL (≈ 115 µM) | 50 µg/mL (≈ 230 µM) | 25 µg/mL (≈ 115 µM)
CC(C)NCCNc1ncnc2c1ncn2Cc1ccc(F)cc1 | 50 µg/mL (≈ 152 µM) | 50 µg/mL (≈ 152 µM) | 25 µg/mL (≈ 76.1 µM) | 50 µg/mL (≈ 152 µM) | 50 µg/mL (≈ 152 µM) | 50 µg/mL (≈ 152 µM)
COc1ccc(CNc2ncnc3c2ncn3C2CCCC2)cc1 | 50 µg/mL (≈ 155 µM) | 25 µg/mL (≈ 77.3 µM) | 12.5 µg/mL (≈ 38.7 µM) | 50 µg/mL (≈ 155 µM) | 50 µg/mL (≈ 155 µM) | 25 µg/mL (≈ 77.3 µM)
CCN(CC)CCNc1ncnc2c1ncn2C1CCCC1 | 50 µg/mL (≈ 165 µM) | 50 µg/mL (≈ 165 µM) | 50 µg/mL (≈ 165 µM) | 25 µg/mL (≈ 82.7 µM) | 50 µg/mL (≈ 165 µM) | 50 µg/mL (≈ 165 µM)
c1ccc(NCCNc2ncnc3c2ncn3C2CCCC2)cc1 | 50 µg/mL (≈ 155 µM) | 50 µg/mL (≈ 155 µM) | 12.5 µg/mL (≈ 38.8 µM) | 25 µg/mL (≈ 77.5 µM) | 50 µg/mL (≈ 155 µM) | 50 µg/mL (≈ 155 µM)
C1=CC(CCNc2ncnc3[nH]cnc23)CCC1 (configuration not stated) | 50 µg/mL (≈ 205 µM) | 50 µg/mL (≈ 205 µM) | 6.25 µg/mL (≈ 25.7 µM) | 25 µg/mL (≈ 103 µM) | 25 µg/mL (≈ 103 µM) | 50 µg/mL (≈ 205 µM)
CN1CCN(Nc2ncnc3c2ncn3C2CCCC2)CC1 | 50 µg/mL (≈ 166 µM) | 50 µg/mL (≈ 166 µM) | 25 µg/mL (≈ 82.9 µM) | 25 µg/mL (≈ 82.9 µM) | 50 µg/mL (≈ 166 µM) | 50 µg/mL (≈ 166 µM)
CCNc1nc2c(N)ncnc2n1C1CCCC1 | 50 µg/mL (≈ 203 µM) | 50 µg/mL (≈ 203 µM) | 6.25 µg/mL (≈ 25.4 µM) | 50 µg/mL (≈ 203 µM) | 50 µg/mL (≈ 203 µM) | 25 µg/mL (≈ 101 µM)
